In the library only some 11% were active in any assay of this set; here they are far more common.
WT yeast gro inh – growth inhibition of WT yeast, mitochondrial fusion screen. inhibition, % at 10 µM. mitochondrial fusion phenotypic screen, WT strain. 190,000 tested, 2.1% active; in the data active = inhibition above about 58%; tested in S. cerevisiae
Lmaj promast – inhibitors of Leishmania major promastigote growth. 200,000 tested, 9% active. inhibition, % at 10 µM. Leishmania major promastigotes, resazurin fluorescence viability. AID 1063;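 also: promastigotes grown with compound for 44 hours at 28 °C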
Diaphorase inh – inhibits diaphorase or chemically oxidizes, flagging diaphorase assay artifacts | diaphorase resazurin-to-resorufin fluorescence, NADH, 16 min; bacterial (C. kluyveri) enzyme, not human | inhibition, % at 20 µM | 190,000 tested, 0.69% active;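 active = primary screen inhibition at 20 µM above a set limit, cut at about 50% in these data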;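 also: plate controls were DMSO with full reaction for no effect and wells lacking NADH for full effect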
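Detection: fluorescence of resorufin formed from resazurin, Ex 544/Em 590 nm; test system: Clostridium kluyveri diaphorase enzyme; amount: 0.14 U/mL diaphorase, enzyme working solution; times: 16-min room-temperature incubation before reading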
Diaphorase act – diaphorase activation or chemical reduction counter-screen; Diaphorase/resazurin coupled assay, resorufin fluorescence, 16 min; active compounds read high; 1 = vehicle wells, 0 = NADH-free wells; 190,000 tested, 0.005% active; activation factor at 20 µM;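 active = diaphorase activity raised at least twofold by the compound at 20 µM; inactive = activation factor below 2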
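Test system: Clostridium kluyveri diaphorase, purified enzyme; input: enzyme 0.07 U/mL final; buffer or medium: 50 mM HEPES pH 7.4 with 4.542 mM MgCl2, 0.005% Tween 20; also added: 0.114 mM NADH and 0.1 mM resazurin, final amounts; schedule: 16 min enzyme reaction, ambient temperature; technique: fluorescence of resorufin, 544 nm excitation, 590 nm emission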
G6PDH counter – counter-screen for G6PDH assay hits: L. mesenteroides G6PDH inhibition | Purified L. mesenteroides G6PDH, diaphorase/resazurin coupled fluorescence, 45 min | inhibition, % at 5 µM | 200,000 tested, 0.12% active
* hit, by the source's call; nt = no result given. Rule as the data show it, unless noted: active = inhibition above about 50%; inactive = the rest.

SMILES | WT yeast gro inh | Lmaj promast | Diaphorase inh | Diaphorase act | G6PDH counter
CC1=C(C#N)C(c2cccnc2)C2=C(CC(c3ccc(Cl)cc3)CC2=O)N1 (stereo not drawn) | -4.1 | 99.7* | -0.3 | 1 | 6.0
O=C(CCc1nc2ccccc2s1)OCc1ccccc1 | -14.7 | 56.0* | 7.0 | 0.9 | 6.9
Cc1nc(NC(=O)c2csc3ccccc23)sc1C | 13.3 | 59.6* | 12.9 | 0.9 | 1.2
CCOc1cc(CNc2ccc3c(c2)OCCO3)cc(Br)c1OCC(N)=O | 9.1 | 10.2 | 22.9 | 0.8 | 10.9
O=C(OCc1ccccc1)N1CCCC1/C=C/CN1CCOCC1 (stereo not drawn) | -4.3 | 81.9* | -1.1 | 1 | 4.1
COC(=O)[C@H](Cc1ccccc1)NC(=O)N1CCN(Cc2ccccc2)CC1 | -8.1 | -2.2 | 2.9 | 1 | 3.4
COc1ccc(/C=N/OCC(=O)N=Nc2c(O)[nH]c3ccc(Br)cc23)cc1OC | 20.7 | 63.5* | 22.3 | 0.8 | 3.0
COC(=O)/C=c1/s/c(=C(\C#N)C(=O)NCc2ccco2)n(-c2ccccc2)c1=O | -5.3 | 2.7 | 15.5 | 0.8 | 3.3
O/N=C/c1cc(Br)cc(Br)c1OCc1ccccc1 | 60.0* | -2.3 | 31.0 | 0.7 | -21.2
COCCCNCC1C(Oc2ccc(Cl)cc2)C(=O)N1c1ccccc1C (stereo not drawn) | 25.3 | 84.5* | 5.0 | 0.9 | 8.9
CCn1c(SCC(=O)c2[nH]c(C)c(C(C)=O)c2C)nnc1-c1ccccc1 | nt | 1.9 | 11.6 | 0.9 | -1.3
O=C(N/N=C/c1cc2c(cc1[N+](=O)[O-])OCO2)c1ccccn1 | nt | -4.2 | nt | nt | nt
Cc1ccc(-c2nn(-c3ccccc3)cc2CSC(=N)N)cc1 | 80.7* | 100.2* | -25.3 | 1.3 | 13.4
O=C(c1ccc(Cl)cc1)C1CCCN(Cc2ccc(Oc3ncccn3)cc2)C1 (stereo not drawn) | 10.5 | 86.2* | 16.4 | 0.8 | 24.7
COc1ccc(C(=O)COc2ccccc2N2C(=O)C3C4C=CC(C4)C3C2=O)cc1 (stereo not drawn) | -13.9 | 2.8 | 12.8 | 0.9 | 7.6
COc1ccc(C(=O)N/N=C/c2ccc3cccc(OCc4ccccc4)c3n2)cc1 | 32.2 | 65.1* | 25.0 | 0.8 | 0.2
CCn1c(C)nc2cc(C(=O)OC)ccc21 | 4.0 | -3.5 | nt | nt | 7.0
Cc1ccc(S(=O)(=O)N(C)C)cc1NC(=O)COC(=O)c1ccc(Cl)cc1 | 4.1 | -5.6 | 14.4 | 0.9 | -4.2
CC(C(=O)Nc1ccc(S(=O)(=O)N2CCCCC2)cc1)N1CCN(c2ccccn2)CC1 (stereo not drawn) | -4.3 | -2.4 | -4.7 | 1 | 1.5
CCc1ccc(C2=NN(S(C)(=O)=O)C(c3cccs3)C2)cc1 (stereo not drawn) | 13.6 | 67.3* | 14.6 | 0.9 | 18.3
COc1ccc(/C=C/C(=O)NC(=S)NNC(=O)Cc2cccs2)cc1 | 8.8 | 98.2* | 2.3 | 1 | 5.7
O=C(CSC(=S)N1CCN(c2ccccc2)CC1)Nc1nc(-c2ccccc2)c(-c2ccccc2)o1 | -13.8 | 41.5 | -1.7 | 1 | 7.6
CC1CCCCN1c1nnc(NC(=O)Cn2c(=O)oc3ccccc32)s1 (stereo not drawn) | -2.7 | 0.9 | 62.5* | 0.4 | 7.2
NNc1nc(Nc2ccccc2)nc(N2CCCCC2)n1 | 19.7 | 100.0* | 4.5 | 1 | -2.0
CCN(CC)CCN(Cc1cc2ccc(C)cc2[nH]c1=O)C(=S)Nc1ccccc1C(=O)OC | -1.4 | 7.0 | nt | nt | 13.5
SMILES | WT yeast gro inh | Lmaj promast | Diaphorase inh | Diaphorase act | G6PDH counter
Cn1c(=NC(=O)c2ccco2)sc2ccccc21 | 10.1 | 1.5 | 16.5 | 0.8 | 10.1
O=[N+]([O-])c1cc(-c2ncccn2)cs1 | -7.7 | 1.4 | 1.9 | 1 | 4.8
CC1C/C(=N/Nc2nc3ccccc3[nH]2)CC(C)(C)C1 (stereo not drawn) | 13.3 | 84.9* | 7.1 | 0.9 | -5.4
Cc1ccc(C(C(=O)NC2CCCCC2)N(Cc2ccccc2)C(=O)Cc2c[nH]c3ccccc23)o1 (stereo not drawn) | 36.2 | 15.7 | 16.3 | 0.8 | 4.4
Cc1cccc(C)c1NC(=S)NC(C)CCc1ccccc1 (stereo not drawn) | 72.9* | 60.5* | 5.4 | 0.9 | -2.8
CCOC(=O)c1c(NC(=O)CSc2nnc(N)s2)sc(C)c1-c1ccc(C)cc1 | 78.0* | 5.1 | 18.5 | 0.8 | -31.6
CCOC(=O)Nc1ccc(Cc2ccncc2)cc1 | -12.7 | -1.5 | 8.1 | 0.9 | 6.5
CCCN(CCC)S(=O)(=O)c1ccc(Cl)c([N+](=O)[O-])c1 | -3.0 | 38.6 | -14.8 | 1.1 | 8.5
CCC(=O)NC(c1cccc([N+](=O)[O-])c1)c1c(OC(C)=O)ccc2ccccc12 (stereo not drawn) | -1.8 | 79.9* | 17.0 | 0.8 | 4.7
Cc1cc(SCC(=O)N(C)C2CCS(=O)(=O)C2)nc2c(C)cccc12 (stereo not drawn) | 4.0 | -0.2 | 4.6 | 1 | -0.4
O=C(CCCCn1c(=O)c2ccccc2n(Cc2ccccc2F)c1=O)NC1CCN(Cc2ccccc2)CC1 | -5.8 | 72.3* | 16.1 | 0.8 | 6.9
N#CC(c1ccc(F)cc1)c1ccc(C(=O)c2ccc(F)cc2)cc1 (stereo not drawn) | 35.9 | 47.1 | 8.9 | 0.9 | 2.5
COC(=O)c1ccccc1NC(=O)N1CCN(C(=O)c2ccco2)CC1 | 10.7 | -6.0 | 12.7 | 0.9 | -19.4
COc1cc(CNCCO)cc(Cl)c1OCc1ccccc1Cl | 25.3 | 98.8* | 4.7 | 1 | -1.8
Cc1ncsc1CCOC(=O)c1cccc([N+](=O)[O-])c1 | -10.2 | 13.2 | 18.7 | 0.8 | -6.0
CCC1CCCCN1CCCNC(=O)c1cn(CC)c2ccc(S(=O)(=O)N3CCc4ccccc4C3)cc2c1=O (stereo not drawn) | 9.8 | 98.2* | 17.6 | 0.8 | -1.9
CN1/C(=C\C=N\NC(=O)c2cccnc2)C(C)(C)c2ccccc21 | -3.2 | 29.5 | -9.4 | 1.1 | 0.6
COc1ccc(OCC(=O)N2CCN(S(=O)(=O)c3ccccc3[N+](=O)[O-])CC2)cc1 | -0.4 | 7.5 | 7.5 | 0.9 | -2.7
CCCC(=O)NC(c1ccc(N(C)C)cc1)c1c(O)ccc2ccccc12 (stereo not drawn) | 0.8 | 100.3* | 12.9 | 0.9 | 19.5
COc1ccc(N=C2NN=C(c3ccc4c(c3)OCCO4)CS2)cc1 | -6.7 | -0.1 | 12.4 | 0.9 | 4.9
FC(F)(F)c1ccc(N2CCN(Cc3ccc4c(c3)OCO4)CC2)nc1 | 18.1 | -0.3 | 15.3 | 0.8 | -4.0
CCN(CCNC(=O)Nc1ccc(Cl)cc1)c1ccccc1 | 41.4 | 96.5* | 20.3 | 0.8 | 8.3
COC(=O)c1scc(C)c1-n1ccc(C(=O)C(=O)N(C)C)c1 | -7.9 | -6.2 | 12.9 | 0.9 | -0.2
Cc1cc(C)nc(-n2nc(C)c(Sc3ccc(F)cc3)c2N)n1 | 78.0 | 97.0* | 4.9 | 1 | 5.4
CC(C)(C)n1nnnc1C(c1cccc(C#N)c1)N1CCCCCC1 (stereo not drawn) | -2.3 | 13.8 | 12.2 | 0.9 | 4.3
SMILES | WT yeast gro inh | Lmaj promast | Diaphorase inh | Diaphorase act | G6PDH counter
CC1CCN(C(C)C(=O)Nc2ccccc2-c2ccccc2)CC1 (stereo not drawn) | 60.4* | 51.0* | 9.1 | 0.9 | 4.1
Cn1c(CNC2CCCCC2)c(C#N)c2ccccc21 | 9.4 | 9.2 | 2.3 | 1 | 12.3
CS(=O)(=O)c1ccc2nc(NC(=O)c3cc(-c4ccccc4)nn3-c3ccccc3)sc2c1 | -9.0 | 99.9* | 19.6 | 0.8 | 20.0
COc1ccc(-c2nnc(SCC(=O)NC3CCCc4ccccc43)n2N)cc1 (stereo not drawn) | -7.9 | -5.0 | 11.9 | 0.9 | -8.0
CCN1CCN(c2cc(C)c3cc(NC(=S)NCc4cccs4)ccc3n2)CC1 | 0.2 | 99.1* | -6.5 | 1.1 | -3.0
Cc1cc(O)cc(O)c1C=NCc1ccco1 | 4.0 | 6.5 | 8.8 | 0.9 | 7.7
